This passage reports IC50 and Activity results from ChEMBL document CHEMBL4043077, “Revisiting Previously Investigated Plants: A Molecular Networking-Based Study of Geissospermum laeve” (J Nat Prod, 2017).

What is called IC50 is the concentration that gives 50% inhibition.

Assay [1] relates to Leishmania donovani. Nature of the assay: Antiparasitic activity against Leishmania donovani LV9 […] amastigotes infected in mouse RAW264.7 cells incubated for 48 hrs by Sybr Green I dye based assay. The format is functional, cell-based. As to conditions: LV9, RAW264.7, 48 h. In short, it runs like this:
(§1)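 Mean ± standard error of three independent in vitro experiments. Reference drugs: miltefosine for L. donovani LV9, tested on axenic amastigotes and on amastigotes inside RAW 264.7 macrophages; paclitaxel for MRC-5, a human fetal lung fibroblast line.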

In assay [2] the test system is Leishmania donovani. Nature of the assay: Antiparasitic activity against Leishmania donovani LV9 axenic amastigotes incubated for 72 hrs by resazurin dye based assay. As to conditions: LV9, 72 h. It counts as functional. In a few lines: as §1
A general note: Resazurin is reduced to fluorescent resorufin, in cell work by metabolically active cells.

Assay [3] concerns Leishmania donovani. Nature of the assay: Antiparasitic activity against Leishmania donovani LV9 […] amastigotes infected in mouse RAW264.7 cells assessed induction of parasite cell morphological alteration at 12.5 uM incubated for 72 hrs by microscopy. The format is functional, cell-based. In short, it runs like this: (§2)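 RAW 264.7 macrophages infected with L. donovani LV9 amastigotes were incubated with compound for 72 h, then examined under the microscope for morphological alteration of the infected cells.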

Assay [4] concerns Leishmania donovani. The experiment in a line: Antiparasitic activity against Leishmania donovani LV9 […] amastigotes infected in mouse RAW264.7 cells assessed induction of parasite cell morphological alteration at 100 uM incubated for 72 hrs by microscopy. The format is functional, cell-based. In a few lines:
as §2

The test system of another assay is MRC5. Nature of the assay: Cytotoxic activity against human MRC5 cells incubated for 72 hrs by resazurin dye based spectrophotometry. The format is cell-based. As to conditions: MRC5, 72 h. In a few lines: as §1
The subject of the next assay is Plasmodium falciparum. The experiment in a line: Antiparasitic activity against chloroquine-resistant Plasmodium falciparum FcB1/Columbia infected in human erythrocytes assessed as reduction in [3H]-hypoxanthine incorporation incubated for 24 hrs assay by liquid scintillation spectrometry. The format is functional, cell-based. In short, it runs like this:
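In vitro test of purified alkaloids against the FcB1 strain. Values are the mean ± standard error of three independent experiments.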

Assay [5] relates to Leishmania donovani. Nature of the assay: Antiparasitic activity against Leishmania donovani LV9 […] amastigotes infected in mouse RAW264.7 cells assessed induction of parasite cell morphological alteration at 50 uM incubated for 72 hrs by microscopy. The format is functional, cell-based. In short, it runs like this:
as §2

For assay [6], the system named is Leishmania donovani. The experiment in a line: Antiparasitic activity against Leishmania donovani LV9 […] amastigotes infected in mouse RAW264.7 cells assessed induction of parasite cell morphological alteration at 6.25 uM incubated for 72 hrs by microscopy. It counts as functional, cell-based. In short, it runs like this: as §2

Each structure is given as a SMILES string. Activity calls are given as the source filed them. The rule behind the calls is not given here.

As to `CCCCCCCCCCCCCCCCOP(=O)([O-])OCC[N+](C)(C)C` [MILTEFOSINE], the half-maximal inhibitory concentration (IC50) worked out at 5.2 µM in the assay with Leishmania donovani [1] and 1.4 µM with Leishmania donovani [2]. Moreover, in the assay with Leishmania donovani [3], the result was Active.
`CCC1=C(CC(=O)OC)[C@@](O)(c2nccc3c2[nH]c2ccccc23)OC1=O`: the outcome in the assay on Leishmania donovani [4] was inactive. Besides, the 50% inhibitory concentration (IC50) with Leishmania donovani [1] is 25.7 µM; in the assay on MRC5 it was over 50 µM; with Leishmania donovani [2], over 100 µM; in the assay on Plasmodium falciparum, 74.2 µM.
The like results for `CC[C@@]12CCCN3C(=O)C=C(c4ccccc4NC(=O)CC1)[C@]32O` were, in that order, “inactive”, 25 µM, over 50 µM, over 100 µM and over 100 µM.
`CC(=O)O[C@H]1C(=O)[C@@]2(C)[C@H]([C@H](OC(=O)c3ccccc3)[C@]3(O)C[C@H](OC(=O)[C@H](O)[C@@H](NC(=O)c4ccccc4)c4ccccc4)C(C)=C1C3(C)C)[C@]1(OC(C)=O)CO[C@@H]1C[C@@H]2O` [PACLITAXEL] registered an IC50 with MRC5 of 0.00052 µM.
As to `C/C=C1/C[n+]2ccc3c([nH]c4ccccc43)c2C[C@@H]1[C@@H](C(=O)OC)[C@@H]1OC[C@H]2[C@H]3C[C@@H]4N(CC[C@@]45c4ccccc4N1[C@@H]25)C[C@H]3CC`, the IC50 in the assay with Leishmania donovani [1] came out at 57.8 µM; in the assay on MRC5, 3 µM; in the assay with Leishmania donovani [2] it was 51.8 µM; with Plasmodium falciparum, 2.9 µM. Also, in the assay on Leishmania donovani [5], the outcome was Active.
Regarding `C/C=C1\C[C@H]2[C@@H]([C@@H]3OC[C@H]4[C@H]5C[C@@H]6N(CC[C@@]67c6ccccc6N3[C@@H]47)C[C@H]5CC)[C@@H]3Cc4c([nH]c5ccccc45)[C@H]2N3C1`, the IC50 in the assay on Leishmania donovani [1] was found to be 4.5 µM; in the assay on MRC5, 0.022 µM; in the assay with Leishmania donovani [2] it was 9.4 µM; in the assay with Plasmodium falciparum, 1.9 µM. For the same compound, the outcome in the assay with Leishmania donovani [6] was Active.
`CCC1=C(CC(=O)OC)[C@@](OC)(c2nccc3c2[nH]c2ccccc23)OC1=O`: the outcome in the assay on Leishmania donovani [4] was inactive. Moreover, the IC50 is 59.6 µM in the assay on Leishmania donovani [1], over 50 µM with MRC5, over 100 µM in the assay on Leishmania donovani [2] and 56 µM with Plasmodium falciparum.
